Legend:
CCRF-HSB-2 = experiment: Growth inhibition of human CCRF-HSB-2 cells by MTT assay; type: functional, cell-based
Procedure, shortened: (§1)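 5×10^3 cells per well seeded with compound added simultaneously, triplicate wells, 72 h at 37 °C in humidified 5% CO2. MTT (5 mg/mL stock in Ca/Mg-free PBS) added for a further 4 h at 37 °C. Formazan solubilized in 0.02 N HCl/50% DMF/20% SDS, OD570 read. Inhibition (%) = (1 − T/C) × 100 against mean control; IC50 taken from dose–response curve.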

KB = experiment: Growth inhibition of human KB cells by MTT assay; type: functional, cell-based; procedure, shortened: as §1
NCI-H460 = experiment: Growth inhibition of human NCI-H460 cells by MTT assay; type: functional, cell-based; procedure, shortened: as §1
HCT-116 = experiment: Growth inhibition of human HCT116 cells by MTT assay; type: functional, cell-based; procedure, shortened: as §1
A-431 [1] = experiment: Growth inhibition of human A431 cells by MTT assay; type: functional, cell-based; procedure, shortened: as §1
A-431 [2] = experiment: Antitumor activity against human A431 xenograft in intratumorally dosed BALB/c nude mouse at 25 mg/kg after 17 days relative control; type: functional
Procedure, shortened: (§2)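 A431 implanted subcutaneously in BALB/c nude mice; dosing begins (day 1) when tumors reach 100–300 mm3. Compound suspended in 0.5% gum arabic. Intratumoral: five daily doses per week for 3 weeks (days 1-5, 8-12, 15-19). Intraperitoneal and oral: daily for 10 days (days 1-10). Tumor length a and width b measured 2–3 times weekly; volume = a×b²/2; T/C % = (Tn/T1)×100/(Cn/C1).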

Mus musculus [3] = experiment: Weight change in intratumorally dosed BALB/c nude mouse bearing human A431 cells at 25 mg/kg after 17 days; type: functional, A-431
Procedure, shortened: (§3)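 BALB/c nude mice bearing subcutaneous A431 tumors, dosed from the day tumors reach 100–300 mm3. Vehicle: 0.5% gum arabic suspension. Intratumoral schedule: days 1-5, 8-12, 15-19. Intraperitoneal and oral schedule: daily, days 1-10. Body weight change in g recorded at 17 days (it), 10 days (ip) or 18 days (po) after treatment.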

A-431 [4] = experiment: Antitumor activity against human A431 xenograft in BALB/c nude mouse at 75 mg/kg, po after 18 days relative control; type: functional; procedure, shortened: as §2
Mus musculus [5] = experiment: Weight change in human […] A431 xenografted BALB/c nude mouse at 75 mg/kg, po after 18 days; type: functional; procedure, shortened: as §3
A-431 [6] = experiment: Antitumor activity against human A431 xenograft in BALB/c nude mouse at 150 mg/kg, po after 18 days relative control; type: functional; procedure, shortened: as §2
Mus musculus [7] = experiment: Weight change in human A431 xenografted BALB/c nude mouse at 150 mg/kg, po after 18 days; type: functional; procedure, shortened: as §3
A-431 [8] = experiment: Antitumor activity against human A431 xenograft in BALB/c nude mouse at 100 mg/kg, ip after 10 days relative control; type: functional; details: route intraperitoneal; procedure, shortened: as §2
Mus musculus [9] = experiment: Weight change in human A431 xenografted BALB/c nude mouse at 100 mg/kg, ip after 10 days; type: functional; details: route intraperitoneal; procedure, shortened: as §3
Mus musculus [10] = experiment: Weight change in human A431 xenografted BALB/c nude mouse at 1 mg/kg, ip after 10 days; type: functional; details: route intraperitoneal
Procedure, shortened: (§4)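 A431 cells implanted subcutaneously into BALB/c nude mice. Dosing began (day 1) once tumors reached 100–300 mm3, given ip as a suspension in 0.5% gum arabic, daily for days 1–10. Tumor length (a) and width (b) were measured 2–3 times weekly; volume = (a×b²)/2. T/C % = (Tn/T1)×100/(Cn/C1), read on day 10. Body weight change was given in g.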

A-431 [11] = experiment: Antitumor activity against human A431 xenograft in BALB/c nude mouse at 1 mg/kg, po after 18 days relative control; type: functional
Procedure, shortened: (§5)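 Subcutaneous A431 xenografts in BALB/c nude mice were dosed orally once tumors reached 100–300 mm3 (day 1). Dosing was daily for days 1–10 as a suspension in 0.5% gum arabic. Volume = (a×b²)/2 from calipered length and width. Relative volume T/C % = (Tn/T1)×100/(Cn/C1) and body weight change (g) were assessed 18 days after treatment.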

Mus musculus [12] = experiment: Weight change in human A431 xenografted BALB/c nude mouse at 1 mg/kg, po after 18 days; type: functional; procedure, shortened: as §5
Mus musculus [13] = experiment: Weight change in intratumorally dosed BALB/c nude mouse bearing human A431 cells at 1 mg/kg after 17 days; type: functional, A-431
Procedure, shortened: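 A431 was transplanted subcutaneously into BALB/c nude mice. Intratumoral injections of a suspension in 0.5% gum arabic started when tumors reached 100–300 mm3. Injections were given five consecutive days per week for 3 weeks (days 1–5, 8–12, 15–19). Body weight change (g) was recorded on day 17.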

A-431 [14] = experiment: Antitumor activity against human A431 xenograft in BALB/c nude mouse at 1 mg/kg, ip after 10 days relative control; type: functional; details: route intraperitoneal; procedure, shortened: as §4

| IC50 (CCRF-HSB-2) | IC50 (KB) | IC50 (NCI-H460) | IC50 (HCT-116) | Structure (SMILES) | also measured |
| --- | --- | --- | --- | --- | --- |
| 700 nM | 3980 nM |  |  | Cc1cccc2cc3c(=O)nc(-c4ccccc4)nc-3n(C)c12 |  |
| 1230 nM | 500 nM | 3100 nM | 2910 nM | COc1ccc2c(c1)cc1c(=O)nc(-c3ccccc3)nc-1n2C |  |
| 2140 nM | 5040 nM |  |  | COc1ccc2cc3c(=O)nc(-c4ccccc4)nc-3n(C)c2c1 |  |
| 730 nM | 510 nM |  |  | CCn1c2nc(-c3ccccc3)nc(=O)c-2cc2cc(C)ccc21 |  |
| 24400 nM | 62700 nM |  |  | COc1ccc2cc3c(=O)nc(-c4ccccc4)nc-3[nH]c2c1 |  |
|  |  | 1330 nM | 720 nM | COc1ccc2c(c1)[n+]([O-])c1c(=O)nc(-c3ccccc3)nc-1n2C |  |
| 1790 nM | 2620 nM |  |  | CCn1c2nc(-c3ccccc3)nc(=O)c-2cc2ccccc21 | IC50 (A-431 [1]): 760 nM; Activity (A-431 [2]): 109%; Activity (Mus musculus [3]): -1.6 g |
| 1490 nM | 1860 nM | 2080 nM | 1680 nM | Cc1ccc2c(c1)cc1c(=O)nc(-c3ccccc3)nc-1n2C | IC50 (A-431 [1]): 2450 nM |
| 11800 nM | 2330 nM | 2230 nM | 2110 nM | Cn1c2nc(-c3ccccc3)nc(=O)c-2cc2ccccc21 | Activity (A-431 [4]): 97.6%; Activity (Mus musculus [5]): -0.9 g; Activity (A-431 [6]): 51.8%; Activity (Mus musculus [7]): -0.4 g; IC50 (A-431 [1]): 1440 nM; Activity (A-431 [2]): 57.2%; Activity (Mus musculus [3]): 0.1 g; Activity (A-431 [8]): 53.4%; Activity (Mus musculus [9]): -1.7 g |

Continued, molecule first:

| Structure (SMILES) | IC50 (CCRF-HSB-2) | IC50 (KB) | IC50 (NCI-H460) | IC50 (HCT-116) | also measured |
| --- | --- | --- | --- | --- | --- |
| CCn1c2nc(-c3ccccc3)nc(=O)c-2[n+]([O-])c2ccccc21 | 960 nM | 2380 nM |  |  |  |
| Cn1c2nc(-c3ccccc3)nc(=O)c-2[n+]([O-])c2ccccc21 | 970 nM | 1080 nM | 2720 nM | 1800 nM | IC50 (A-431 [1]): 1310 nM |
| CC(C)n1c2nc(-c3ccccc3)nc(=O)c-2[n+]([O-])c2ccccc21 | 980 nM | 2180 nM | 6050 nM | 6580 nM |  |
| Cc1ccc2c(c1)[n+]([O-])c1c(=O)nc(-c3ccccc3)nc-1n2C | 500 nM | 1750 nM | 4390 nM | 3250 nM |  |
| Cc1cccc2cc3c(=O)nc(-c4ccccc4)nc-3[nH]c12 | 299000 nM | > 350000 nM |  |  |  |
| COc1cc2c(c(OC)c1OC)[n+]([O-])c1c(=O)nc(-c3ccccc3)nc-1n2C |  |  | 3720 nM | 3760 nM |  |
| Cc1cccc2c1n(C)c1nc(-c3ccccc3)nc(=O)c-1[n+]2[O-] | 1290 nM | 3280 nM |  |  |  |
| CCn1c2nc(-c3ccccc3)nc(=O)c-2[n+]([O-])c2cc(C)ccc21 | 1710 nM | 2970 nM |  |  |  |
| O=c1nc(-c2ccccc2)nc2[nH]c3ccccc3cc1-2 | 3830 nM | 5120 nM |  |  | IC50 (A-431 [1]): 3880 nM |
| Nc1ccn([C@@H]2O[C@H](CO)[C@@H](O)[C@@H]2O)c(=O)n1 [CYTARABINE] | 150 nM | 700 nM |  |  |  |
| COc1cccc2c1C(=O)c1c(O)c3c(c(O)c1C2=O)C[C@@](O)(C(=O)CO)C[C@@H]3O[C@H]1C[C@H](N)[C@H](O)[C@H](C)O1 [DOXORUBICIN] |  |  |  |  | IC50 (A-431 [1]): 50 nM |
| CN[C@@H]1C[C@H]2O[C@@](C)([C@@H]1OC)n1c3ccccc3c3c4c(c5c6ccccc6n2c5c31)C(=O)NC4 [STAUROSPORINE] |  |  |  |  | Activity (Mus musculus [10]): -1 g; Activity (A-431 [11]): 72.9%; Activity (Mus musculus [12]): -2 g; Activity (Mus musculus [13]): -0.6 g; Activity (A-431 [14]): 84.9% |
